Our source for the Activity, Ki and inhibition values is ChEMBL document CHEMBL4038327, “Inhibitory Kappa B Kinase α (IKKα) Inhibitors That Recapitulate Their Selectivity in Cells against Isoform-Related Biomarkers” (J Med Chem, 2017).

SMILES strings stand for the structures.

In general, Ki refers to a dissociation constant, usually derived from enzyme kinetics or from competition with a known ligand. By inhibition is commonly meant how much of the control response was suppressed.

The target in experiment [1] is T1, Inhibitor of nuclear factor kappa-B kinase subunit alpha (Mus musculus) (UniProt Q60680).
T1 sequence (whole entry): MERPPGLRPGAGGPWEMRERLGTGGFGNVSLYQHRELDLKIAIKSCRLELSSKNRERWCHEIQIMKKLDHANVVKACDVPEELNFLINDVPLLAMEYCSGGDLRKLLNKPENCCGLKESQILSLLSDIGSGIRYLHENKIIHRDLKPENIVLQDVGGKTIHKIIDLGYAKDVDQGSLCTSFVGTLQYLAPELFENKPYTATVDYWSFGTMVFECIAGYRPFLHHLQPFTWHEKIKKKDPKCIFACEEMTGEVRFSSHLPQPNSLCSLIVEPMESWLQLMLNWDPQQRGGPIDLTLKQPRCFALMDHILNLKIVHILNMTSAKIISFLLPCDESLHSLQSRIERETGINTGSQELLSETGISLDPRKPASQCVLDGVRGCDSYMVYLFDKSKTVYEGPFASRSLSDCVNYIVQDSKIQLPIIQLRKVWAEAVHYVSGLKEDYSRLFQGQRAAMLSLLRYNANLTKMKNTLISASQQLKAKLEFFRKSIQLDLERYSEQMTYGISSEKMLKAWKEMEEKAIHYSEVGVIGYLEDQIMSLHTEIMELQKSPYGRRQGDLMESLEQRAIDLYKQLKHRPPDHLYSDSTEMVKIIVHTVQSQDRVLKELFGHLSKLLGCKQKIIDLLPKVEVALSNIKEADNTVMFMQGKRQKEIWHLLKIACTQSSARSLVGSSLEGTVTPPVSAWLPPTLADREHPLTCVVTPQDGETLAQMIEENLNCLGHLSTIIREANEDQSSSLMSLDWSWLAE
The experiment in a line: Inhibition of IKKalpha in IKKbeta knockout mouse embryonic fibroblast cells harboring Adv.NF-kB.luc assessed as IL-1beta induced NF-kB transcriptional activation at 100 uM pretreated for 1 hr followed by IL-1beta stimulation for 6 hrs by luciferase reporter gene assay relative to control. Details: scale not given: the % may be the effect or the level left. In short, it runs like this: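 IKKβ knockout MEFs infected with Adv.NF-kB.luc (up to 300 pfu/cell, 24 h, 10% DMEM), replated and serum-starved 24 h. Pretreated 1 h with compound, then IL-1β (10 ng/mL) for 6 h. Lysis buffer contained 0.2 mM luciferin, and luminescence was read as RLU. Results are expressed as % of IL-1β + DMSO stimulation.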
Background: Reporter assays use an easily measured gene product as a stand-in for the process of interest.

Experiment [2] concerns the target T2, Inhibitor of nuclear factor kappa-B kinase subunit alpha (Homo sapiens, UniProt O15111).
T2 sequence (O15111 whole entry): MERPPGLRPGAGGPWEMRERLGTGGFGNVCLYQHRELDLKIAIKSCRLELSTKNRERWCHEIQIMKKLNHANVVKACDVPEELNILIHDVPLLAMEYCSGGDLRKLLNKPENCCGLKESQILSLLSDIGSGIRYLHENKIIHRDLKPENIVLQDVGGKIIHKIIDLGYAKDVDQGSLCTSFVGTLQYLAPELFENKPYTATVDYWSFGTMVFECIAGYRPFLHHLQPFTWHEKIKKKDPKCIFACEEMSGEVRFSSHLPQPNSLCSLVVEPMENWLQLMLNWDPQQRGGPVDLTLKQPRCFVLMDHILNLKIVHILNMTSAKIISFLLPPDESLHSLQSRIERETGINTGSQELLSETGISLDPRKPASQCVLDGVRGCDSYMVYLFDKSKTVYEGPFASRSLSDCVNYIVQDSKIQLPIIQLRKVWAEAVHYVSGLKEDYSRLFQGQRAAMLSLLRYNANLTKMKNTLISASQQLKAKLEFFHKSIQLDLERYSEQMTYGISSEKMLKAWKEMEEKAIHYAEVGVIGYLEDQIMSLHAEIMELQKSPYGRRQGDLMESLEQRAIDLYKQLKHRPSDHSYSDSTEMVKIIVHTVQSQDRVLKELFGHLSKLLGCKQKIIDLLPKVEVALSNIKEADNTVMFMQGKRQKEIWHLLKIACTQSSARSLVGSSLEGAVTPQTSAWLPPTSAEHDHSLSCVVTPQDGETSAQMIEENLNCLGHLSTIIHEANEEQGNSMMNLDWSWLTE
The experiment in a line: Inhibition of recombinant human N-terminal GST-tagged IKKalpha (1 to 745 residues) expressed in baculovirus expression system using biotinylated IkBalpha as substrate after 60 mins by DELFIA.

In experiment [3] the target is T3, Serine/threonine-protein kinase D1 (Homo sapiens) (UniProt Q15139).
T3 sequence (whole entry): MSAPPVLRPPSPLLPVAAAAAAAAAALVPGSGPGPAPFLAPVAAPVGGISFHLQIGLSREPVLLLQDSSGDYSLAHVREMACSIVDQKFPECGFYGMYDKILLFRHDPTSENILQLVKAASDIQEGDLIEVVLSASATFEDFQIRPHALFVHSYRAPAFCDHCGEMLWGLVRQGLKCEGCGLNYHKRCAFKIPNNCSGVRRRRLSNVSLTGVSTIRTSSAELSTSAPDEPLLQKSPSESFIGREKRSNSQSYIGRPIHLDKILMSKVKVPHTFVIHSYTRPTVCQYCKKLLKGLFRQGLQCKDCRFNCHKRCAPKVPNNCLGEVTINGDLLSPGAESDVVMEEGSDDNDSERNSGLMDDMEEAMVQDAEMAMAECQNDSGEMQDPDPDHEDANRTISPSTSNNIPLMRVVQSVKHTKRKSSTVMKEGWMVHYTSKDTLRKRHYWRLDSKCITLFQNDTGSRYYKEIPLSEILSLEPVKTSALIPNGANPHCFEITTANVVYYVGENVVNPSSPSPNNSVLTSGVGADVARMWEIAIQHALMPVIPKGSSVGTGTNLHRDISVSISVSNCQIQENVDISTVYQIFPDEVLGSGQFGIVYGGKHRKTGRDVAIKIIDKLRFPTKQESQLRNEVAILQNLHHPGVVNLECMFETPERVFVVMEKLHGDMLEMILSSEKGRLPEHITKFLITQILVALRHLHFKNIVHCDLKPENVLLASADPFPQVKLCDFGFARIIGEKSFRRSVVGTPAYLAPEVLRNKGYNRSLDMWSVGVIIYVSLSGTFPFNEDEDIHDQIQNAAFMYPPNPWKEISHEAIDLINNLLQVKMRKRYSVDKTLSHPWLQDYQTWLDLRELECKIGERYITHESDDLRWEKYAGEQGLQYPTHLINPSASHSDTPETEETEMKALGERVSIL
The experiment in a line: Inhibition of N-terminal His6 tagged recombinant human full length PKCmu expressed in Sf21 cells at 10 uM relative to control. In short, it runs like this:
(§1)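 Outsourced commercial kinase panel run at a single concentration, with duplicate assay points.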

The target in experiment [4] is Dual specificity mitogen-activated protein kinase kinase 1 (Homo sapiens) (UniProt Q02750). The experiment in a line: Inhibition of N-terminal GST tagged/C-terminal His6-tagged recombinant full length human Mek1 expressed in Escherichia coli cells at 10 uM relative to control. In short, it runs like this:
as §1

In experiment [5] the target is Casein kinase I isoform delta (Homo sapiens) (UniProt P48730). Nature of the experiment: Inhibition of recombinant human N-terminal GST-tagged CK1delta (1 to 294 residues) expressed in Escherichia coli at 10 uM relative to control. In short, it runs like this: as §1
Chain of Casein kinase I isoform delta (Homo sapiens) (P48730 whole entry, looked up, the tested form may be a part, canonical isoform): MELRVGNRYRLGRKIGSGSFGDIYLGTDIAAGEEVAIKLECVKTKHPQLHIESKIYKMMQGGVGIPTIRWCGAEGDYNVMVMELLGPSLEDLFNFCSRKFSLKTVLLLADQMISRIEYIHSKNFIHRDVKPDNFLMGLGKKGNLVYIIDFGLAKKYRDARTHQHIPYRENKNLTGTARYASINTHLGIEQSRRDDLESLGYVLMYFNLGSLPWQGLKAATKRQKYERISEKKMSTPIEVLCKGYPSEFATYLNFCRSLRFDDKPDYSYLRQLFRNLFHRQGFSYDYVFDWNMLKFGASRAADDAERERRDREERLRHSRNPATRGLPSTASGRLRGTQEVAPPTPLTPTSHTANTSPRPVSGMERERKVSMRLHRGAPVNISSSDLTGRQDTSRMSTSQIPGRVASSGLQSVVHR
In experiment [6] the target is Serine/threonine-protein kinase Chk2 (Homo sapiens) (UniProt O96017). The experiment in a line: Inhibition of N-terminal GST and C-terminal His6 tagged recombinant human CHK2 expressed in Escherichia coli cells at 10 uM relative to control. In short, it runs like this: as §1
Chain of Serine/threonine-protein kinase Chk2 (Homo sapiens) (O96017 whole entry): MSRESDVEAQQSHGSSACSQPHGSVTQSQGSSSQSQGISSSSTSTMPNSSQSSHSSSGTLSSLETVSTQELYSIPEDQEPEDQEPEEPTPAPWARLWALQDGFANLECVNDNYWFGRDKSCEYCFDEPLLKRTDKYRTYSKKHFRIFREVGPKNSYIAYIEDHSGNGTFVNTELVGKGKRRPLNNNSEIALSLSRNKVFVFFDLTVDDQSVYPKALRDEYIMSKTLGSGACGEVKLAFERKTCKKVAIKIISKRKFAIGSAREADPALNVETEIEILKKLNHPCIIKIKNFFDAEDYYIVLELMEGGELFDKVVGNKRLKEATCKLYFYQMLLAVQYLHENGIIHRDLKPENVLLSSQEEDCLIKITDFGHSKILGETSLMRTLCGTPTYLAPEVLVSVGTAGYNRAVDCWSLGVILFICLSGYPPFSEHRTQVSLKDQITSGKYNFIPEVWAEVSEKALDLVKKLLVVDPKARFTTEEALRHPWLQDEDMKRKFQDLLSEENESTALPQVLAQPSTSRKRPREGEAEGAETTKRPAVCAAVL

Chain of Dual specificity mitogen-activated protein kinase kinase 1 (Homo sapiens) (Q02750 whole entry): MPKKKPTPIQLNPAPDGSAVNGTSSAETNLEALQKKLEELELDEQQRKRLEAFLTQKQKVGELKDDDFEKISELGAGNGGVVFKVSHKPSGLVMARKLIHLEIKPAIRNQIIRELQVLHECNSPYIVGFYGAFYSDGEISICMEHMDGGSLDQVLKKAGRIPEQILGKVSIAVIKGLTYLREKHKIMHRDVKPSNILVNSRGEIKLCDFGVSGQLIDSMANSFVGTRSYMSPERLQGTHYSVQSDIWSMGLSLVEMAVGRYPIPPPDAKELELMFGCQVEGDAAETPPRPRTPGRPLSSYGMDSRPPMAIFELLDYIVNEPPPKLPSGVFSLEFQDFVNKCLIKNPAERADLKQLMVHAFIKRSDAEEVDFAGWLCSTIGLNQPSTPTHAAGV

In the case of `N#Cc1c[nH]c2nc(N)nc(-c3ccc(S(N)(=O)=O)cc3)c12`, in experiment [1], the Activity is -40.9%. The inhibitory constant (Ki) in experiment [2] was 80 nM. Besides, the inhibition in experiment [3], in experiment [4], in experiment [5] and in experiment [6] was above 80% in each case.
